Data taken from ChEMBL document CHEMBL1126774, “Synthesis and antiviral activity of novel 5-(1-azido-2-haloethyl) and 5-(1-azido-, amino-, or methoxyethyl) analogs of 2'-deoxyuridine” (J Med Chem, 1993).

Experiments:
Homo sapiens [1] = species: Homo sapiens; assay: Concentration of the drug required to reduce the uptake of neural red stain by uninfected cell monolayers (HFF); assay type: functional
Outline: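 HFF cells plated 24 h before assay at 2.5×10^4 cells/well; drug added in 1:5 serial dilution, incubated 7 days at 37 °C in CO2; 0.01% neutral red in DPBS 1 h, washed, dye extracted with 50% EtOH/1% acetic acid, OD 550 nm; value is concentration (µM) reducing uptake to 50% of untreated uninfected controls.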

[2] = Inhibitory concentration of the drug against the cytopathic effect for E-377 strain of herpes simplex virus-1 (HSV-1) in human HFF cells; assay type: functional, cell-based
Outline: (§1)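 HFF CPE assay: low-passage cells seeded 24 h before in MEM + 10% FBS, switched to MEM + 2% FBS. Drug added in triplicate, serially diluted 1:5, plus HSV-1 or HSV-2 at 1000 PFU/well; 3 days at 37 °C in CO2. Staining with 0.1% crystal violet, read at 620 nm. Value is concentration (µM) reducing CPE by 50%.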

Homo sapiens [3] = species: Homo sapiens; assay: Concentration of the drug required to reduce the proliferation of human foreskin fibroblast cells; assay type: functional
Outline: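 HFF cells seeded 24 h before in MEM + 10% FBS; drugs serially diluted 1:5 in MEM + 10% FBS over 100 µg/mL to 0.03 µg/mL, 72 h at 37 °C in CO2; cells trypsinized and counted on a Coulter counter; value is concentration (µM) reducing proliferation to 50% of untreated controls.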

Raji = assay: Inhibitory concentration of the drug against the antigen production against P3HR-1 strain of epstein barr virus-2 (EBV) in Raji cells; assay type: functional, cell-based; details: Homo sapiens
Outline: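 Raji cells infected with EBV P3HR-1; drug added after adsorption (45 min, 37 °C) and washing, then 2 days in complete medium. Cells counted, smears stained with monoclonal antibodies to early antigen components and VCA plus fluorescent detection; positive cells counted. Value is concentration (µM) reducing antigen production to 50% of untreated infected controls.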

[4] = Inhibitory concentration of the drug against the cytopathic effect for MS strain of herpes simplex virus-2 (HSV-2) in human HFF cells; assay type: functional, cell-based; outline: as §1
[5] = tested on: Human cytomegalovirus (Human herpesvirus 5); assay: Inhibitory concentration of the drug against the cytopathic effect for AD169 strain of human cytomegalovirus (HCMV) in human HFF cells
[6] = Inhibitory concentration of the drug against the cytopathic effect for ellen strain of […] in human HFF cells; assay type: functional, cell-based

EC50 [2] [µM] | EC50 (Raji) [µM] | EC50 [4] [µM] | EC50 [5] [µM] | EC50 [6] [µM] | SMILES | IC50 (Homo sapiens [1]) [µM] | IC50 (Homo sapiens [3]) [µM]
 |  |  | 0.5 |  | Nc1nc2c(ncn2COC(CO)CO)c(=O)[nH]1 [GANCICLOVIR] | > 390 | 168
> 170 |  | > 170 | > 170 | > 67 | CC(N=[N+]=[N-])c1cn([C@H]2C[C@H](O)[C@@H](CO)O2)c(=O)[nH]c1=O (stereo partly specified) | > 170 | 81
0.6 | 12.1 | 1.5 | 0.9 | 66.4 | CCc1cn([C@H]2C[C@H](O)[C@@H](CO)O2)c(=O)[nH]c1=O [EDOXUDINE] | > 195 | 115
0.5 | 4 | 13.2 | > 118 | 12.3 | [N-]=[N+]=NC(CI)c1cn([C@H]2C[C@H](O)[C@@H](CO)O2)c(=O)[nH]c1=O (stereo partly specified) | > 118 | 76
> 100 | 44.6 | > 100 | > 125 | > 250 | CC(N)c1cn([C@H]2C[C@H](O)[C@@H](CO)O2)c(=O)[nH]c1=O (stereo partly specified) | > 125 | > 250
6.4 | 9.3 | 2.9 | > 130 | 4 | [N-]=[N+]=NC(CBr)c1cn([C@H]2C[C@H](O)[C@@H](CO)O2)c(=O)[nH]c1=O (stereo partly specified) | > 130 | 91
0.06 | 11.1 | 6.6 | > 150 | 4.5 | [N-]=[N+]=NC(CCl)c1cn([C@H]2C[C@H](O)[C@@H](CO)O2)c(=O)[nH]c1=O (stereo partly specified) | > 150 | > 300
0.02 |  | 2.21 | 24.8 | 0.01 | O=c1[nH]c(=O)n([C@H]2C[C@H](O)[C@@H](CO)O2)cc1/C=C/I | 86 | 4.4
1.7 |  | 1 | 5.9 | > 87 | COC(C)c1cn([C@H]2C[C@H](O)[C@@H](CO)O2)c(=O)[nH]c1=O (stereo partly specified) | > 175 | 330

SMILES | EC50 [2] [µM] | EC50 (Raji) [µM] | EC50 [4] [µM] | EC50 [5] [µM] | EC50 [6] [µM] | IC50 (Homo sapiens [1]) [µM] | IC50 (Homo sapiens [3]) [µM]
Nc1nc2c(ncn2COCCO)c(=O)[nH]1 [ACYCLOVIR] | 0.04 | 2.9 | 0.09 |  |  | > 440 | > 440
